Results taken from ChEMBL document CHEMBL3425426, “Discovery of DS-1558: A Potent and Orally Bioavailable GPR40 Agonist” (ACS Med Chem Lett, 2015).
Activity calls are given as the source filed them. No cut-off for these calls is given here.

Columns and labels:
[1] = molecular target: Free fatty acid receptor 1 (Homo sapiens, UniProt O14842); experiment: Agonist activity at human GPR40 expressed in CHO cells assessed as calcium flux by FLIPR assay; format: functional, cell-based
Rattus norvegicus [2] = experiment: Reduction in glucose excursion in ZDF rat at 10 mg/kg, po dosed 30 mins before glucose challenge by OGTT method; format: functional, organism-based; design: dose 10 mg/kg
In short: (§1)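 Male Zucker diabetic fatty rats, 9 weeks old, n = 6 per group. Oral dose given 30 min before an oral glucose challenge of 2 g/kg. Plasma glucose and plasma insulin were followed over time after the challenge. Values are reported as mean ± standard error.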

Rattus norvegicus [3] = experiment: Increase in plasma insulin level in ZDF rat at 10 mg/kg, po dosed 30 mins before glucose challenge by OGTT method; format: functional, organism-based; design: dose 10 mg/kg; in short: as §1
[4] = molecular target: T1, Peroxisome proliferator-activated receptor gamma (Homo sapiens, UniProt P37231); experiment: Agonist activity at PPARgamma (unknown origin)
T1 sequence (P37231 whole entry): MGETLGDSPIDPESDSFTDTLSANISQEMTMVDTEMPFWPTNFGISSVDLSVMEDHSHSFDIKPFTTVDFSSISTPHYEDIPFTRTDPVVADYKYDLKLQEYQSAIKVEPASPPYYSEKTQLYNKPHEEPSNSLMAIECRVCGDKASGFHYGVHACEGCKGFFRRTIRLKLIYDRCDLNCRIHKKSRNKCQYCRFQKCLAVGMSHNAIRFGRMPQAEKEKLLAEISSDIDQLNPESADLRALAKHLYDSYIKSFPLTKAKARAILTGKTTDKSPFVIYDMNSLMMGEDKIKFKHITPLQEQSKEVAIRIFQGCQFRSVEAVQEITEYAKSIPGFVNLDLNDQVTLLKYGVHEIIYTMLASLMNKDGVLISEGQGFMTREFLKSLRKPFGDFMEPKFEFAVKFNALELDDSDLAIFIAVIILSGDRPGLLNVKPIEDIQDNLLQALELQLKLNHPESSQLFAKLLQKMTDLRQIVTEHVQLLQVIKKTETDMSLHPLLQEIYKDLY

[5] = molecular target: T2, Peroxisome proliferator-activated receptor gamma (Homo sapiens) (UniProt P37231); experiment: Agonist activity at PPARgamma (unknown origin) relative to rosiglitazone
T2 sequence (whole entry): T1 sequence (P37231 whole entry)

Chain of Free fatty acid receptor 1 (O14842 whole entry): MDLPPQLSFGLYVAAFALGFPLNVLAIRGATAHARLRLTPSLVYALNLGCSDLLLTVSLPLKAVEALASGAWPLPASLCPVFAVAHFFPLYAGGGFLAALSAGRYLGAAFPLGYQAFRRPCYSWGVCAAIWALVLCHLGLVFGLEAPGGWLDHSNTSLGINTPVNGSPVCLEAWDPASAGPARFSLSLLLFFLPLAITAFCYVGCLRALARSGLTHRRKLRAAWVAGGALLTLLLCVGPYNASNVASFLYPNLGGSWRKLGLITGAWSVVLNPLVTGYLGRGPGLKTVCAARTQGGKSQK

Structure (SMILES) | EC50 [1] [nM] | other results
CCO[C@@H](CC(=O)O)c1ccc(O[C@@H]2CCc3c(C)cccc32)cc1 | 29 | –
CCOC(CC(=O)O)c1ccc(OCc2ccc(Cl)c(Cl)c2)cc1 (racemic) | 6.2 | –
N[C@@H](CC(=O)N1CCn2c(nnc2C(F)(F)F)C1)Cc1cc(F)c(F)cc1F | – | Activity (Rattus norvegicus [2]): Active; Activity (Rattus norvegicus [3]): Active
CCO[C@H](CC(=O)O)c1ccc(O[C@H]2CCc3c2cccc3C(F)(F)F)cc1 | 2600 | –
CCO[C@@H](CC(=O)O)c1ccc(O[C@@H]2CCCc3ccccc32)cc1 | 62 | –
CCO[C@@H](CC(=O)O)c1ccc(O[C@H]2CCc3ccccc32)cc1 | 69 | –
CCO[C@@H](CC(=O)O)c1ccc(OC2Cc3ccccc3C2)cc1 | 83 | –
CCO[C@@H](CC(=O)O)c1ccc(OCc2ccc(C(F)(F)F)cc2)cc1 | 5.3 | EC50 [4]: 10400 nM; Emax [5]: 11.3%
